The target of series [1] is T1, Cholinesterase (Equus caballus, UniProt P81908). The series is described as follows: Inhibition of equine serum BuChE.
Series [2] has as its target Acetylcholinesterase (Electrophorus electricus, UniProt O42275). The series is described as follows: Inhibition of electrophorus electricus AChE.
Series [3] has as its target T1, Cholinesterase. Put plainly: Inhibition of equine serum BuChE after 15 mins.
Series [4] concerns Artemia salina. The series is described as follows: Toxicity against Artemia salina larvae assessed as larval mortality after 24 hrs. Format: organism-based. To be noted: in vivo. The method in brief: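 A. salina nauplii were run per the Artoxkit M protocol: samples in saline were diluted 1:10 into saline medium, 10 larvae per well. Plates were held 24 h at 25 °C, and dead nauplii were counted by stereomicroscope. There were nine repeats per concentration, and LC50 came from dose-response. Negative controls were saline with and without 5% DMSO; potassium dichromate positive control ran 3.125–150 μg mL-1.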

Series [5] deals with Artemia salina. The series is described as follows: Toxicity against Artemia salina larvae assessed as larval mortality at 100 ug/mL after 24 hrs relative to control. Type of series: organism-based. To be noted: in vivo.
Series [6] in a line: Toxicity against Artemia salina larvae assessed as larval mortality at 1000 ug/mL after 24 hrs relative to control. To be noted: in vivo, at 1000 µg/mL. Type of series: organism-based.
The test system of series [7] is Mus musculus. Put plainly: In vivo inhibition of BuChE in Swiss mouse liver at 3 to 6 mg/kg, iv by Ellman's assay. Type of series: functional, organism-based. In general terms: In Ellman's method for cholinesterases, released thiocholine reacts with DTNB.
Series [8] is described as follows: Acute toxicity in iv dosed Swiss mouse. To be noted: in vivo.
Series [9] has as its target Cholinesterase (Equus caballus) (UniProt P81908). Put plainly: Competitive inhibition of equine BuChE by Cornish-Bowden analysis.
The target in series [10] is T2, Acetylcholinesterase (Mus musculus, UniProt P21836).
T2 sequence (P21836 whole entry): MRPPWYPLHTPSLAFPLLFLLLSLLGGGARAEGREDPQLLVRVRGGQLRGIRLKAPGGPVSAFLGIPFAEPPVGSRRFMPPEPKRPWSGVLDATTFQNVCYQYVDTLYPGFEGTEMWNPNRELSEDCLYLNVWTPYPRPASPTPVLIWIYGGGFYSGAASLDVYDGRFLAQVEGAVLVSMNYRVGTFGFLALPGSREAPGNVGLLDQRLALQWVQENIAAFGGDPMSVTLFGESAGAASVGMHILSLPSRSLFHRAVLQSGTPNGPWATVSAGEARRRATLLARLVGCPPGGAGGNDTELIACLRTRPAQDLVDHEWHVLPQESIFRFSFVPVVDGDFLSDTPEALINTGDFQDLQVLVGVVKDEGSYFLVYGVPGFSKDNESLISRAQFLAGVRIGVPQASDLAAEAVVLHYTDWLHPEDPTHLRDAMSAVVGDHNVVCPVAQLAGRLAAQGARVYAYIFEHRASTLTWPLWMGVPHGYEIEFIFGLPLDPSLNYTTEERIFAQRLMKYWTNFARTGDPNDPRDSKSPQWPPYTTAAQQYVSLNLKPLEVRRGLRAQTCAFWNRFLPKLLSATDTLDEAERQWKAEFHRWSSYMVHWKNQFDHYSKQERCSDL
The series is described as follows: Inhibition of AChE in Swiss mouse liver homogenate using acetylthiocholine iodide as substrate by Ellman's assay.

Series [11] in a line: Acute oral toxicity in Swiss mouse by OECD up and down test guideline method. As to conditions: in vivo.
The target in series [12] is Cholinesterase (Mus musculus, UniProt Q03311). The series is described as follows: Inhibition of BuChE in Swiss mouse liver homogenate by Ellman's assay. Type of series: tissue-based. The method in brief:
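Swiss mouse livers from 8-week-old males were washed in ice-cold 0.2 M potassium phosphate, pH 7.6, then homogenized 1:10 w/v in 0.1 M phosphate, pH 7.6. Homogenates were spun at 1000 g, 4 °C, 15 min. Compounds were made up in 0.2 M phosphate, pH 7.6. Activity was read by modified Ellman's method, with protein by Lowry. IC50 came from dose-response, triplicate means ± SD.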

The target of series [13] is T1, Cholinesterase. The series is described as follows: Reversible competitive inhibition of equine BuChE by Lineweaver-burk plot analysis.

Active and inactive are the calls of the source. No cut-off for these calls is given here.

T1 sequence (P81908 whole entry): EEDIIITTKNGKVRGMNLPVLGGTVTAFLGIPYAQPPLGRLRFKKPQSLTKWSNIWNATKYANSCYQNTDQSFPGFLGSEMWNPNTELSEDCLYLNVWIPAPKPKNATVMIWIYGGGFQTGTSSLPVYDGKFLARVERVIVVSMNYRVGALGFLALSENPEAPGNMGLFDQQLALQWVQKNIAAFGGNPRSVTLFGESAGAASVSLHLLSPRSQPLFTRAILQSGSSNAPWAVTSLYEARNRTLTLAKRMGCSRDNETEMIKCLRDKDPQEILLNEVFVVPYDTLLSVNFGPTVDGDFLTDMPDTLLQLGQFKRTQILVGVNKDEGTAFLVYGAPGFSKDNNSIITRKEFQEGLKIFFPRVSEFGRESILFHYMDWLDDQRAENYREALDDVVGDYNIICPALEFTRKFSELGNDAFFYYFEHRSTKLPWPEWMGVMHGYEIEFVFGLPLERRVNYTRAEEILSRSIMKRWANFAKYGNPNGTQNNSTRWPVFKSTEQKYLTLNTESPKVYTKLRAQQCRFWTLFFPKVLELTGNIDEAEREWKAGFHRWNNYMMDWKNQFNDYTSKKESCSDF
Chain of Acetylcholinesterase (Electrophorus electricus, UniProt O42275) (O42275 whole entry): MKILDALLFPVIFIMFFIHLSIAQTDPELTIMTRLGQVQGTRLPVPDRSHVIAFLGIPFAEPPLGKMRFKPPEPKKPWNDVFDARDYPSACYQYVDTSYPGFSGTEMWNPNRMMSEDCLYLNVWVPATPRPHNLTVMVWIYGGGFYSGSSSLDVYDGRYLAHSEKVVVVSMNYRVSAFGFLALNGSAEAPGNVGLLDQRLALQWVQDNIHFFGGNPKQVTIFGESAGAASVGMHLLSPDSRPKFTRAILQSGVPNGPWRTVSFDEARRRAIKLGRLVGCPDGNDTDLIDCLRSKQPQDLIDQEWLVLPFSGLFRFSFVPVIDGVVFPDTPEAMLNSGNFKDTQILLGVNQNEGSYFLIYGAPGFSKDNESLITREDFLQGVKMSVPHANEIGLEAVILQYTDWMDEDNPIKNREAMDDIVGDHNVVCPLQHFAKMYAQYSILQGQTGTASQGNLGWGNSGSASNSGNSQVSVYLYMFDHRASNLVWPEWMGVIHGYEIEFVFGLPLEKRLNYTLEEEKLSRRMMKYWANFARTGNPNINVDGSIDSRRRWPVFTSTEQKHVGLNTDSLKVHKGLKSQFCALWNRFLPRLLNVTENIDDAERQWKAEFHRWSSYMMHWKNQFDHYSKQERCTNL
Chain of Cholinesterase (Equus caballus) (P81908 whole entry): as the sequence (P81908 whole entry) above
Chain of Cholinesterase (Mus musculus, UniProt Q03311) (Q03311 whole entry): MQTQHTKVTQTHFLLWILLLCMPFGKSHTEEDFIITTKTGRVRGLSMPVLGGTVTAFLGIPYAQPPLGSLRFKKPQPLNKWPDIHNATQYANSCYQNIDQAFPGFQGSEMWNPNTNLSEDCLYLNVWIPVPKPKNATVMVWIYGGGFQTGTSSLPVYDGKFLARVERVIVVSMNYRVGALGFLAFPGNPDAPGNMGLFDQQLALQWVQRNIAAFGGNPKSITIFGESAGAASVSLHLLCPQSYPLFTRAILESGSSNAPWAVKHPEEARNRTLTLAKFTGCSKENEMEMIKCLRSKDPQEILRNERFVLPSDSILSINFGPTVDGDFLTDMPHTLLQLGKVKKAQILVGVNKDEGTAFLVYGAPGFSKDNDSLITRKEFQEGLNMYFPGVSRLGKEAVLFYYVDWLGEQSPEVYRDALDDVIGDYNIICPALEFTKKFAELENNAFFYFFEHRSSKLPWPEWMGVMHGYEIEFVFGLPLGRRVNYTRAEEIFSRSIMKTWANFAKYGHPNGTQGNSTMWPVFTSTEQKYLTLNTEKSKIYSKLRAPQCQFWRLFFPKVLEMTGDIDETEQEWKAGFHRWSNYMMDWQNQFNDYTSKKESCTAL

The term IC50 denotes the midpoint of a concentration-inhibition curve. Low readings indicate greater potency in that assay, high ones weaker potency in that assay. Take `O=C1N(Cc2ccccc2)c2ccccc2C1(O)c1ccccc1` (racemic): the IC50 in series [1] was 7.41 µM; in series [2], 237 µM.
With `O=C1N(CC2CCN(Cc3ccccc3)CC2)c2ccccc2C1(O)c1ccccc1` (racemic), the IC50 in series [3] is 6.61 µM; in series [2], 193 µM.
In general, LC50 refers to the concentration that kills 50% of the test population. Turning to POTASSIUM DICHROMATE, the LC50 in series [4] is 15.04 µg/mL. In addition, the Activity in [5] stood at 100%.
In general, mortality refers to the share of the test organisms that died. Broadly, the LD50 is the dose at which mortality reaches 50%. As for `COc1cc2c(cc1OC)C(=O)C(CC1CCN(Cc3ccccc3)CC1)C2` (stereo not drawn) [DONEPEZIL], the mortality at 24 h, 1000 ug/mL in series [6] stood at 26%. Moreover, the inhibition entry in series [7] is “Active”. The LD50 in [8] amounted to 3.7 mg/kg.
For orientation: Ki means the dissociation constant of the complex between target and ligand, obtained from inhibition or displacement. A higher Ki goes with weaker binding. `Cl.O=C1N(CC2CCNCC2)c2ccccc2C1(O)c1ccccc1` (racemic): the inhibition result in [9] and in [7] was “Active” each time. For the same compound, in series [6], the mortality at 24 h, 1000 ug/mL worked out at 5%. For the same compound, the IC50 in series [10] was 565 µM; in series [12], 435 µM; in [1] it was 18.3 µM; in [2] it was 500 µM. Moreover, in series [11], the LD50 came to 100 mg/kg. The compound also yielded a Ki in [13] of 41 µM.

These data come from ChEMBL document CHEMBL4308913, “In silico, NMR and pharmacological evaluation of an hydroxyoxindole cholinesterase inhibitor” (Bioorg Med Chem, 2019).
